Assay outcomes from PubChem.
Gli-Sufu block = blocks Gli-Sufu signaling in a luciferase reporter; Sufu-KO-LIGHT fibroblasts, Gli luciferase reporter luminescence; inhibition, % at 5 µM; 0.74% of 340,000 active;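 active = inhibition above about 55%, limit read from the data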;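 also: 0% = DMSO-treated cells and 100% = wells with medium but no cells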
GalR3 antag = antagonists of human GalR3 | O60755 | HEK293 GalR3-CNG cAMP membrane potential fluorescence; galR3 body fused to GalR1 C-terminus | inhibition, % at 3 µM | 0.44% of 360,000 active;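 active = inhibition above the screen-wide average plus 3 SD, cut at about 13% in these data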;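 also: forskolin and galanin both at EC90 stimulate the cells; cAMP rise reported by CNG channel membrane potential dye signal; 0% = forskolin plus galanin with DMSO and 100% = forskolin alone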
Target sequence (O60755 1-299 limits assumed): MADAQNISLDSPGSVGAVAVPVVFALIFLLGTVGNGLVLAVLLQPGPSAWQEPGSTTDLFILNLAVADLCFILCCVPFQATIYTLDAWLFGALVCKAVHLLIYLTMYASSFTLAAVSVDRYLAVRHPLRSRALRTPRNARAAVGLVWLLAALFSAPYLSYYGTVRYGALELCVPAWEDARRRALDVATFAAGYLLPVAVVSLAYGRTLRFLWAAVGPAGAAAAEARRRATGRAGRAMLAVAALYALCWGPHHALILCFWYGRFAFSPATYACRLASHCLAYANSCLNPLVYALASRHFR
Jurkat NFkB inh = inhibitors of the PMA/ionomycin-induced NF-kB reporter in Jurkat cells. inhibition, % at 4 µM. 0.53% of 330,000 active. PMA/ionomycin-induced NF-kB luciferase reporter, luminescence; in the data active = inhibition above about 50%
NR2E3 ag-1 = agonists of human NR2E3 nuclear receptor | Q9Y5X4 | CHO-S Gal4-NCOR/VP16-NR2E3 two-hybrid, luciferase | inhibition of corepressor binding, % at 3.98 µM | 0.35% of 360,000 active;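 active = inhibition above the mean of all tested compounds plus 3 SD, cut at about 70% in these data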;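 also: 0% = DMSO with NR2E3 transfected cells and 100% = cells lacking NR2E3 construct; higher means lower luciferase signal from less NR2E3 corepressor binding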
NR2E3 ag-2 = agonists of human nuclear receptor NR2E3 | Q9Y5X4 | GST-NR2E3/biotin-RetCOR TR-FRET, 1536-well | inhibition of corepressor binding, % at 4.78 µM | 0.12% of 320,000 active | AID 2300;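 active = percent inhibition above the cutoff of mean plus 3 SD of all tested compounds, set per screening campaign, cut at about 20% in these data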;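 also: 0% = DMSO wells and 100% = biotin wells as full block of FRET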
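Assay system: NR2E3–RetCOR corepressor complex. Quantity: 1.35 nM GST-NR2E3. Buffer or medium: pH 7.5 Tris-based buffer. Reagent: biotinylated RetCOR corepressor at 7 nM final. Schedule: 5 h at 4 °C. Detection: TR-FRET, emission read at 617 and 671 nm. Replicates: one well per compound, singlicate testing.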
697 NFkB inh = inhibitors of the PMA/ionomycin-induced NF-kB reporter in 697 B cells; inhibition, % at 4 µM; AID 435022; 0.33% of 330,000 active; 697 B-cell NF-kB luciferase reporter, 16 h; in the data active = inhibition above about 35%
Jurkat NFkB conf = lowers PMA/ionomycin-induced NF-kB signal in Jurkat cells | shares compounds with Jurkat NFkB inh | Jurkat NF-kB luciferase, 16 h | inhibition, % at 4 µM | 27% of 2,700 active;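 active = inhibition reaching about 45% at 4 µM in either replicate, limit read from the data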;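 also: plate controls were PMA/ionomycin stimulated DMSO wells for no effect and unstimulated DMSO wells for full effect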
Active calls of the source: *; · = no result given. Most compounds without a hit are left out; they make up all but 1.8% or so of the library.

SMILES	Gli-Sufu block	GalR3 antag	Jurkat NFkB inh	NR2E3 ag-1	NR2E3 ag-2	697 NFkB inh	Jurkat NFkB conf
c1ccc(Cn2nnc3c(NCCN4CCOCC4)ncnc32)cc1	4	-4	13	1	-1	-2	·
O=C(CCc1ccccc1)Nc1ccccc1[N+](=O)[O-]	-37	-9	-31	-79	4	-19	·
CCN1C(=O)C(=O)c2cc(C)ccc21	41	-3	-2	9	·	19	·
Cc1ccccc1CCNC(=O)Cn1nc(C)c2c(C)n(-c3ccccc3)nc2c1=O	4	-8	5	8	-4	-6	·
CNC[C@@H](CC1CCCCC1)NC[C@H](CC(C)C)NCCc1cccc(C(F)(F)F)c1	-3	-3	86*	21	-1	12	45
COc1ccc2oc(C(=O)Nc3nc4ccccc4[nH]3)c(C)c2c1	-111	-5	-179	-140	0	-185	-98
CCCCCc1ccc(-c2cn(CCc3c[nH]c4ccccc34)nn2)cc1	1	-3	56*	-8	1	-64	14
Nc1c(Cl)ncnc1N/N=C/c1ccnc2ccccc12	-17	-7	-23	3	-4	-14	·
COc1ccc(-n2ncc3c(NCc4ccco4)ncnc32)cc1	-60	-5	-96	-103	1	-91	·
CC(=O)Nc1ccc(OC(F)(F)C(F)F)c(NC(C)=O)c1	0	-6	-2	-5	-3	-4	·
C[C@@H]1CN([C@@H](C)CO)C(=O)CCCn2cc(nn2)CO[C@H]1CN(C)C(=O)C1CCCCC1	·	-5	·	·	·	·	·
CCCCc1ccc(NC(=O)c2ccc(NS(C)(=O)=O)cc2)cc1	6	-4	-14	-5	5	-76	·
COCC(=O)Nc1c(C(=O)Nc2ccc3c(c2)OCCO3)oc2ccccc12	-122	-4	-176	-13	1	-110	-95
O=C(N[C@H](Cc1ccccc1)C(=O)O)[C@H]1O[C@@H](n2ccc(=O)[nH]c2=O)[C@H](O)[C@@H]1O	·	-7	·	·	·	·	·
COc1ccc2[nH]c3c(c2c1)CCNC3C1CC=C(C)CC1 (configuration not stated)	17	-8	58*	-4	4	16	-17
O=C(Nc1ccc2c(c1)OCCO2)c1ccc2ccccc2n1	-105	-6	-165	-147	-1	-119	-111
O=C(/C=C/Nc1ccc(F)c(F)c1)c1cccs1	-10	-1	-182	-153	3	-240	6
COC(=O)c1cc2c(c3c4cc(OC)ccc4n(S(=O)(=O)c4ccc(C)cc4)c13)C(=O)N(C)C2	·	-6	·	·	·	·	·
COc1ccc(/C=N/NC(=O)c2cccnc2)cc1COc1ccc([N+](=O)[O-])c(C)c1	-19	-2	57*	-20	0	-23	21
Cc1ccc(S(=O)(=O)N/N=C/c2cccc([N+](=O)[O-])c2)cc1	-4	1	-14	2	3	12	·
COC(=O)c1ccccc1S(=O)(=O)NC(=O)[C@H]1O[C@@H](n2ccc(=O)[nH]c2=O)[C@H](O)[C@@H]1O	·	-7	·	·	·	·	·
CCOC(=O)[C@@H]1[C@H]2COc3ccccc3[C@@H]2N2C(=O)N(c3ccc(C)cc3)C(=O)[C@]12C	-3	·	3	1	1	17	·
CCOc1ccc(C(=O)COC(=O)Cc2n[nH]c(=O)c3ccccc23)cc1	-6	-2	55*	-32	1	-7	8
O[C@@H]1CN(CC2CCCCC2)[C@@H](c2ccccc2)C[C@H]1n1cc(-c2ccc(F)cc2)nn1	·	-6	·	-65	·	·	·
Nc1cccc(-c2cn3cc(C(F)(F)F)cc(Cl)c3n2)c1	-112	-4	-194	-141	-3	-134	-46
SMILES	Gli-Sufu block	GalR3 antag	Jurkat NFkB inh	NR2E3 ag-1	NR2E3 ag-2	697 NFkB inh	Jurkat NFkB conf
COC(=O)c1c(NC(=O)c2ccc([N+](=O)[O-])o2)sc2c1CCN(C(C)C)C2	28	-5	66*	-5	7	-86	43
COC(=O)C1C(=O)c2c([nH]c(C(=O)OC3CCCC3C)c2C)CC1C (configuration not stated)	-70	-2	-180	-116	5	-161	-112
Nc1c(C(=O)Nc2ccccc2)nnn1-c1ccc2c(c1)OCCO2	-84	-9	-157	-141	2	-234	-100
Cc1oc2ccc(OCc3ccc(Br)cc3)cc2c1C(=O)O	23	-7	1	-70	1	7	·
O=S(=O)(/N=C(/Nc1nc2ccccc2s1)c1ccccc1)c1ccccc1	-3	-7	-167	-104	3	-219	-107
C=CCN=C1NC(c2ccc(Cl)cc2)C(C(=O)OC)=C(C)N1Cc1cccc(C(F)(F)F)c1 (configuration not stated)	·	-9	·	·	·	·	·
Cc1cccc(NC(=S)c2nc3ccccc3s2)c1	-31	-1	-173	-148	2	-235	-103
